TRPC6 activator: mouse TRPC6 channel activation; Q61143; HEK293-TRPC6 membrane potential dye fluorescence; stronger effect = higher value; B-score at 10 µM; 310,000 tested, 0.13% active;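 active = B-score of the integrated fluorescence ratio above library mean plus 3 SD, and starting fluorescence ratio within library mean plus 5 SD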;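 also: higher score means more depolarization so channel activation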
TRPC6 inhibitor: blocks the mouse TRPC6 cation channel | Q61143 | HEK293-TRPC6, membrane potential dye, ACh-evoked depolarization; stronger effect = lower value | B-score at 10 µM | 310,000 tested, 1.1% active | AID 2553;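 active = B-score under library mean minus 3 SD, initial fluorescence not abnormally high, positive integrated signal ratio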;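 also: B-score derived from integrated fluorescence ratio over the kinetic read; more negative B-score means stronger inhibition of depolarization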
TRPC4 block: blocks the mouse TRPC4 cation channel; B-score at 10 µM; HEK293 TRPC4beta/mu-opioid, DAMGO-evoked Fluo4 calcium flux; stronger effect = lower value; Q9QUQ5; 300,000 tested, 0.39% active;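 active = B-score over 3 SD under the library average, no early fluorescence shift, positive overall ratio signal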
Target sequence (Q9QUQ5 whole entry, looked up): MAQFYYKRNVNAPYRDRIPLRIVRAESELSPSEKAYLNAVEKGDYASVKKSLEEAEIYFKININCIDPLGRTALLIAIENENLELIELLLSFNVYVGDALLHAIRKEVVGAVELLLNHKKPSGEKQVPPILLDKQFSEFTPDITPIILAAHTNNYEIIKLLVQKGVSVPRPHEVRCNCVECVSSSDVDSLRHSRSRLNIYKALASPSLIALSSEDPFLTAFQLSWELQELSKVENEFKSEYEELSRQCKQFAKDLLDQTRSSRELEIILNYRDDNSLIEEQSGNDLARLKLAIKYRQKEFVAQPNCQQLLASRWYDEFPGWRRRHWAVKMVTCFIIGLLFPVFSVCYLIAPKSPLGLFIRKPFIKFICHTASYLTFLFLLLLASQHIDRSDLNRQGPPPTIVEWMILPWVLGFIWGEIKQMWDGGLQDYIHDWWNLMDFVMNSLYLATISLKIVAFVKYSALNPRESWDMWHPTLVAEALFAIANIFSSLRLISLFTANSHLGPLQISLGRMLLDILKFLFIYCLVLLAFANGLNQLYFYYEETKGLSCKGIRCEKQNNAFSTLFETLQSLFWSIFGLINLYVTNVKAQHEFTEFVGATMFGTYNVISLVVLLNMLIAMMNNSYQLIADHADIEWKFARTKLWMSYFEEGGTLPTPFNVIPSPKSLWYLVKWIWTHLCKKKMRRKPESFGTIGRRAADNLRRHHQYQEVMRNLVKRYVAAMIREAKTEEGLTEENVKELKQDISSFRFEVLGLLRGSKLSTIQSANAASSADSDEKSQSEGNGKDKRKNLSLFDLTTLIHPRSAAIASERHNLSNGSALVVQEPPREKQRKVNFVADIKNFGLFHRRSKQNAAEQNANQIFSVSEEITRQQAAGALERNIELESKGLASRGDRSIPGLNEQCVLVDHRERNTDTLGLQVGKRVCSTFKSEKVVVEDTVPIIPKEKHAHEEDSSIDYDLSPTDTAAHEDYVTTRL
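Assay system: HEK293 cells with stable TRPC4beta plus mu-opioid receptor expression; Probe or stimulus: DAMGO in two steps, submaximal then maximal; Dosing: single-point compound dosing; Measured by: Fluo4 calcium-dye fluorescence, kinetic read; Read-out basis: B score from integrated Fluo4 fluorescence ratio.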
TRPC4 agonist: opens the mouse TRPC4 cation channel | Q9QUQ5 | HEK293 TRPC4beta/mu-opioid, Fluo4 calcium fluorescence; stronger effect = higher value | B-score at 10 µM | 310,000 tested, 0.49% active | AID 2237;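 active = B-score above 5 SD of library B-scores, and initial fluorescence ratio not above library mean plus 5 SD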;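 also: positive B-score marks a calcium rise read as TRPC4 activation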
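Material: TRPC4beta and mu-opioid receptor HEK293 stable cells | Incubation: 45 min room-temperature Fluo4 loading, 110 s read | Detection: Kinetic Fluo4 calcium fluorescence | Measure: Integrated baseline-normalised fluorescence ratio, converted to per-well B score | Benchmarks: Low control buffer alone, high control maximal DAMGO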
TRPC4 potent: allosterically enhances the mouse TRPC4 cation channel. Q9QUQ5. HEK293 TRPC4beta/mu-opioid, DAMGO EC20, Fluo-4 Ca2+ flux; stronger effect = higher value. B-score at 10 µM. 310,000 tested, 0.42% active;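 active = B-score of calcium response area above 5 SD of library B-scores, with initial fluorescence ratio within 5 SD of library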
TRPC4 sel inh 2: mouse TRPC4 off-target activity of TRPC6 inhibitors, second screen; 920 tested, 42% active; inhibition, % at 10 µM; HEK293 TRPC4/MOR, membrane potential dye fluorescence; channel activated by saturating DAMGO dose; shares compounds with TRPC6 inhibitor; AID 2776;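 active = compounds whose fluorescence signal differed from control wells by over 3 SD, either direction, in both duplicate plates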
TRPC4 spec: tests whether TRPC6 inhibitors also affect mouse TRPC4. shares compounds with TRPC6 inhibitor. HEK293 TRPC4/mu-opioid, membrane potential fluorescence. activity change, negative = inhibition, % at 10 µM. 920 tested, 61% active;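 active = rise or fall in signal beyond 3 SD of buffer-only wells in both replicate plates, either sign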;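 also: integrated kinetic ratio of fluorescence range over baseline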
HEK293 MPD ctr 2-1: second counter-screen for TRPC6 inhibitors: parental HEK293 cells; 920 tested, 31% active; shares compounds with TRPC6 inhibitor; parental HEK293 membrane potential dye fluorescence; maximal acetylcholine challenge after compound addition; signal change vs control, % at 10 µM;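 active = membrane potential signal moving either way by over 3 SD of the maximum-effect control, in both duplicate plates, meaning non-specific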
HEK293 MPD ctr-1: parental HEK293 nonspecific activity of TRPC6 inhibitors; shares compounds with TRPC6 inhibitor; parental HEK293 membrane potential dye fluorescence; membrane potential signal change, % at 10 µM; 920 tested, 60% active;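 active = membrane potential signal shifting up or down by more than 3 SD of buffer-only wells, on both duplicate plates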
HEK293 MPD ctr-2: parental HEK293 nonspecific activity of TRPC6 modulators; shares compounds with TRPC6 inhibitor; membrane potential dye fluorescence; membrane potential signal change, % at 10 µM; 2,400 tested, 51% active;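 active = membrane potential signal moves up or down beyond 5 SD from buffer-only wells, on both duplicate plates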
HEK293 MPD ctr 2-2: second check of TRPC6 modulator effects in parental HEK293 cells. 2,400 tested, 14% active. inhibition, % at 10 µM. shares compounds with TRPC6 inhibitor. membrane potential dye fluorescence; after compound, maximal acetylcholine stimulation;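 active = membrane potential signal drops by more than 5 SD from the mean control signal, in both duplicate plates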
TRPC4/MOR mod: selectivity of TRPC6 modulators against mouse TRPC4 | AID 488927 | 2,400 tested, 69% active | HEK293 TRPC4/mu-opioid, membrane potential fluorescence | percent change from control (negative = decrease, positive = increase), % at 10 µM | shares compounds with TRPC6 inhibitor;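 active = membrane potential signal moved up or down beyond 5 SD of buffer control wells, in both duplicate plates, actives on both sides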
TRPC4/MOR inh 2: second check of whether TRPC6 modulators also affect mouse TRPC4. 2,400 tested, 55% active. shares compounds with TRPC6 inhibitor. AID 488928. HEK293 TRPC4/mu-opioid, membrane potential dye fluorescence; stimulated with maximal-effect DAMGO. inhibition, % at 10 µM;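 active = drop in membrane potential signal beyond 5 SD of the control wells in both duplicate plates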;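 also: TRPC4 counter screen for TRPC6 hits run under conditions tuned for TRPC6 not TRPC4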
TRPC6 inh conf: mouse TRPC6 inhibitor confirmation | shares compounds with TRPC6 inhibitor | HEK293-TRPC6, membrane potential dye, ACh-evoked depolarization | inhibition, % at 10 µM | 3,300 tested, 43% active;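 active = fluorescence ratio falls more than 5 SD below the full-stimulation control mean, in both duplicate runs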;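 also: integrated fluorescence ratio of peak minus minimum over baseline after agonist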
TRPC6 act conf: confirmation of mouse TRPC6 activators | HEK293-TRPC6 membrane potential dye fluorescence, FDSS | shares compounds with TRPC6 inhibitor | AID 488961 | 2,800 tested, 11% active | activation, % at 10 µM;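 active = ratio signal rise beyond 5 SD above unstimulated control wells' mean, seen in both duplicate runs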
Each line names hits and unclear results; the compound was inactive in the other large screens (follow-up assays come after a bar, where shown). An excerpt weighted towards active compounds, which were near 2.3% of everything screened.

O=C(CSc1nnc(-c2ccncc2)n1Cc1ccco1)OC1CCCCC1	none
O=C(CCc1ccccc1)c1c(O)cc(O)cc1O	TRPC6 inhibitor -5.6 | HEK293 MPD ctr-2 -83.5% | HEK293 MPD ctr 2-2 inactive | TRPC4/MOR mod -20.5% | TRPC4/MOR inh 2 74.5% | TRPC6 inh conf 49.5% | TRPC6 act conf inactive
CC(CCCN(C)C)C(Cc1ccccc1)c1ccccc1 (stereo not given)	none
O=C1c2cccc3c(N4CCCCC4)ccc(c23)C(=O)N1CCO	TRPC6 activator 12.2 | HEK293 MPD ctr-2 937.0% | HEK293 MPD ctr 2-2 143.5% | TRPC4/MOR mod 218.0% | TRPC4/MOR inh 2 121.5% | TRPC6 inh conf inactive | TRPC6 act conf 180.5%
Cc1cc(C)cc(N(C(=O)c2snc(C(N)=O)c2N)C(C(=O)NCC2CCCO2)c2ccc(C)o2)c1 (stereo not given)	TRPC6 inhibitor -5.4 | HEK293 MPD ctr-2 inactive | HEK293 MPD ctr 2-2 inactive | TRPC4/MOR mod 18% | TRPC4/MOR inh 2 40% | TRPC6 inh conf inactive
COCCn1c(=N)c(C(=O)NCc2ccco2)cc2c(=O)n3cc(C)ccc3nc21	TRPC6 inhibitor -8.24 (no result: TRPC4 block) | HEK293 MPD ctr-2 422.5% | HEK293 MPD ctr 2-2 119.5% | TRPC4/MOR mod -74.0% | TRPC4/MOR inh 2 39.5% | TRPC6 inh conf 50.5% | TRPC6 act conf inactive
Cc1cccc(N2CC(O)(c3cccs3)[N+]3=C2CCCC3)c1 (stereo not given)	none
O=C(Nc1cccc([N+](=O)[O-])c1)C1CC(=O)N(C2CCCCC2)C1 (stereo not given)	none
CCN(CC)CCNC(C(=O)Nc1cccc(C(C)=O)c1)c1ccccc1 (stereo not given)	TRPC6 inhibitor -6.76 | HEK293 MPD ctr-2 inactive | HEK293 MPD ctr 2-2 inactive | TRPC4/MOR mod inactive | TRPC4/MOR inh 2 inactive | TRPC6 inh conf inactive | TRPC6 act conf inactive
CC(C)c1ccc(NC2CCCN(C(=O)c3cnc4ccccn4c3=O)C2)cc1 (stereo not given)	TRPC6 inhibitor -7 | TRPC4 sel inh 2 inactive | TRPC4 spec inactive | HEK293 MPD ctr 2-1 inactive | HEK293 MPD ctr-1 inactive | TRPC6 inh conf inactive | TRPC6 act conf inactive
CCn1ncc(C2=NOC(C(=O)NCC(C)C)C2)c1C (stereo not given)	none
CC(=O)c1nn(-c2cccc(Br)c2)cc1C(=O)c1ccc(Cl)cc1	none
CC(C)Cc1ccccc1S(N)(=O)=O	none
Cc1c(O)c(CN(C)C)cc2c1oc(=O)c1ccccc12	TRPC6 inhibitor -5.2 | HEK293 MPD ctr-2 -126% | HEK293 MPD ctr 2-2 inactive | TRPC4/MOR mod -28% | TRPC4/MOR inh 2 inactive | TRPC6 inh conf inactive | TRPC6 act conf inactive
CSc1ccccc1C(=O)NCC(c1ccco1)N(C)C (stereo not given)	none
CC(C)(C)c1ccc(S(=O)(=O)N2CCC(N3CCCCC3)CC2)cc1	TRPC6 activator 19.7 | HEK293 MPD ctr-2 238.0% | HEK293 MPD ctr 2-2 inactive | TRPC4/MOR mod 41.0% | TRPC4/MOR inh 2 36.0% | TRPC6 inh conf inactive | TRPC6 act conf 122.0%
O=C(O)c1ccc(Cl)c(S(=O)(=O)N(Cc2ccccc2)c2ccc(F)cc2)c1	TRPC6 activator 16.9 | HEK293 MPD ctr-2 140.0% | HEK293 MPD ctr 2-2 inactive | TRPC4/MOR mod 22.5% | TRPC4/MOR inh 2 inactive | TRPC6 inh conf inactive | TRPC6 act conf 144.0%
CN(C)c1cc[n+](CC[n+]2ccc(N(C)C)cc2)cc1	TRPC6 inhibitor -5.5 | HEK293 MPD ctr-2 -234% | HEK293 MPD ctr 2-2 inactive | TRPC4/MOR mod -42% | TRPC4/MOR inh 2 40% | TRPC6 inh conf 52% | TRPC6 act conf inactive
Cc1ccc(S(=O)(=O)NC(C(=O)N2CCOCCOCCOCC2)c2ccccc2)cc1 (stereo not given)	none
Cc1ccc(NC(=O)C2C3C=CC4(O3)C2C(=O)N(CCCN2CCCCC2)C4C(=O)NC2CCCCC2)cc1C (stereo not given)	none
CC(C)Oc1cccc(C(=O)C2CCCN(Cc3ccc4nonc4c3)C2)c1 (stereo not given)	none
Cc1ccc(CC2SC(N=C(N)N)=NC2=O)cc1 (stereo not given)	none
c1cc(Nc2ncnc3sc4c(c23)CCC4)ccn1	TRPC6 inhibitor -5.63 | HEK293 MPD ctr-2 -241.5% | HEK293 MPD ctr 2-2 67.0% | TRPC4/MOR mod -39.0% | TRPC4/MOR inh 2 38.5% | TRPC6 inh conf 55.0% | TRPC6 act conf inactive
C=CCSc1nc(N)c2c3c(sc2n1)CN(C)CC3	TRPC6 inhibitor -6.5 | HEK293 MPD ctr-2 -76% | HEK293 MPD ctr 2-2 inactive | TRPC4/MOR mod -20% | TRPC4/MOR inh 2 inactive | TRPC6 inh conf inactive | TRPC6 act conf inactive
O=[N+]([O-])c1ccc(C2CN=C(Nc3ccccc3)S2)cc1 (stereo not given)	none
Nc1c2c(nc3ccccc13)CCC2	TRPC6 inhibitor -6.99, TRPC4 block -5 | HEK293 MPD ctr-2 -279.0% | HEK293 MPD ctr 2-2 inactive | TRPC4/MOR mod -42.0% | TRPC4/MOR inh 2 70.0% | TRPC6 inh conf inactive | TRPC6 act conf inactive
COc1ccc(-c2cc3nc(C)cc(N)n3n2)cc1	TRPC6 inhibitor -5 | HEK293 MPD ctr-2 -143% | HEK293 MPD ctr 2-2 inactive | TRPC4/MOR mod -22% | TRPC4/MOR inh 2 inactive | TRPC6 inh conf inactive | TRPC6 act conf inactive
CCN(CC)CCCNC1=C(Cl)C(=O)c2ccccc2C1=O	TRPC6 inhibitor -6.2 | HEK293 MPD ctr-2 -180% | HEK293 MPD ctr 2-2 inactive | TRPC4/MOR mod -30% | TRPC4/MOR inh 2 47% | TRPC6 inh conf 50% | TRPC6 act conf inactive

From PubChem BioAssay
